In ChEMBL document CHEMBL2385072, “Development of oleanane-type triterpenes as a new class of HCV entry inhibitors” (J Med Chem, 2013):

Experiments:
Hepatitis C virus [1] = experiment: Antiviral activity against pseudo HCV infected in human 293T cells assessed as inhibition of HCV pseudo particles entry at 5 uM after 72 hrs by luciferase reporter gene assay; assay type: functional, Hepacivirus hominis; details: HEK-293T
Hepatitis C virus [2] = experiment: Antiviral activity against pseudo HCV infected in human 293T cells assessed as inhibition of HCV pseudo particles entry at 1 uM after 72 hrs by luciferase reporter gene assay; assay type: functional, Hepacivirus hominis; details: HEK-293T
Hepatitis C virus [3] = experiment: Ratio of echinocystic acid IC50 to compound IC50 for pseudo HCV infected in human 293T cells assessed as inhibition of HCV pseudo particles entry after 72 hrs by luciferase reporter gene assay; assay type: functional, Hepacivirus hominis
Summary of the method: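 HCVpp luciferase entry assay in Huh-7 cells, 72 h at 37 °C. Six-point curves at tenfold steps, 1 nM–100 μM or 0.5 nM–50 μM. Each concentration in triplicate, mean and SD.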

HEK-293T = experiment: Cytotoxicity against human 293T cells at 50 uM after 48 hrs by Alamar Blue assay; assay type: cell-based
Summary of the method: (§1)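 alamarBlue viability assay in HepG2, HeLa and 293T cells, compound up to 50 μM.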

HeLa = experiment: Cytotoxicity against human HeLa cells at 50 uM after 48 hrs by Alamar Blue assay; assay type: cell-based; summary of the method: as §1
HepG2 = experiment: Cytotoxicity against human HepG2 cells at 50 uM after 48 hrs by Alamar Blue assay; assay type: cell-based; details: hepg2, 48 h; summary of the method: as §1
Hepatitis C virus [4] = experiment: Antiviral activity against pseudo HCV infected in human 293T cells assessed as inhibition of HCV pseudo particles entry after 72 hrs by luciferase reporter gene assay; assay type: functional, organism-based, Hepacivirus hominis
Summary of the method: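 HCVpp (HCV E1/E2 on Env/Vpr-deficient HIV luciferase vector, made in 293T by cotransfection, harvested 72 h) added to 5×10^3 Huh-7 cells/well with compound at final 1 or 5 μM in 1% DMSO; 72 h, 37 °C; luciferase read. Inhibition = 100 − % of DMSO control after uninfected-well background subtraction; VSVpp run in parallel; duplicate, ≥3 experiments.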

[5] = tested on: Vesicular stomatitis virus; experiment: Antiviral activity against pseudo VSV infected in human 293T cells assessed as inhibition of vesicular stromatis G protein pseudo particles entry at 5 uM after 72 hrs by luciferase reporter gene assay; assay type: functional; details: HEK-293T
[6] = tested on: Vesicular stomatitis virus; experiment: Antiviral activity against pseudo VSV infected in human 293T cells assessed as inhibition of vesicular stromatis G protein pseudo particles entry at 1 uM after 72 hrs by luciferase reporter gene assay; assay type: functional; details: HEK-293T
CD81 antigen = target: T1, CD81 antigen (Homo sapiens, UniProt P60033); experiment: Binding affinity to CD81 (unknown origin)
T1 sequence (P60033 whole entry): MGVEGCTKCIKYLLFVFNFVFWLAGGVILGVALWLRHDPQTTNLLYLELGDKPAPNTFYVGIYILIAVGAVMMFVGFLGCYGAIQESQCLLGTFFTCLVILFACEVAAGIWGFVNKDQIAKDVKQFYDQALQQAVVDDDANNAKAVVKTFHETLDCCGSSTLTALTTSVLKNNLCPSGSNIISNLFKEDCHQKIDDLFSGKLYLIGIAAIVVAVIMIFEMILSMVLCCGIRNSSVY
Summary of the method: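 BIAcore: E2 immobilized on a streptavidin sensor via SA–biotin and exposed to CD81 at 40.9–654.5 nM to fit K_D. CD81 was also tested together with compound.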

[7] = Hemolytic activity against rabbit RBC after 60 mins by spectrophotometry; assay type: ADME, cell-based, Oryctolagus cuniculus, Erythrocyte
Summary of the method: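 2% rabbit erythrocytes in 130 mM NaCl, 20 mM Tris-HCl pH 7.4 incubated with serially diluted compounds for 60 min at 37 °C. Hemolysis read as absorbance at 540 nm.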

Hepatitis C virus [8] = experiment: Antiviral activity against pseudo HCV infected in human 293T cells assessed as inhibition of HCV pseudo particles entry at 10 uM after 72 hrs by luciferase reporter gene assay; assay type: functional, Hepacivirus hominis; details: HEK-293T

| Structure (SMILES) | Activity (HEK-293T) | Activity (HeLa) | Activity (HepG2) | IC50 (Hepatitis C virus [4]) | inhibition at 10 µM (Hepatitis C virus [8]) | further results |
| --- | --- | --- | --- | --- | --- | --- |
| CC1(C)CC[C@]2(C(=O)NCc3cn(CCCn4cc(CNC(=O)[C@]56CCC(C)(C)C[C@H]5C5=CC[C@@H]7[C@@]8(C)CC[C@H](O)C(C)(C)[C@@H]8CC[C@@]7(C)[C@]5(C)C[C@H]6O)nn4)nn3)[C@H](O)C[C@]3(C)C(=CC[C@@H]4[C@@]5(C)CC[C@H](O)C(C)(C)[C@@H]5CC[C@]43C)[C@@H]2C1 | Non-toxic | Non-toxic | Non-toxic | 0.01 µM | – | inhibition at 5 µM (Hepatitis C virus [1]): 89%; inhibition at 1 µM (Hepatitis C virus [2]): 86.3%; Ratio IC50 (Hepatitis C virus [3]): 200; inhibition at 5 µM [5]: 11.9%; inhibition at 1 µM [6]: 16.5% |
| CC(=O)OC[C@H]1O[C@@H](O[C@H]2[C@H](OC(C)=O)[C@@H](OC(C)=O)[C@H](OC(=O)[C@]34CCC(C)(C)C[C@H]3C3=CC[C@@H]5[C@@]6(C)CC[C@H](O)C(C)(C)[C@@H]6CC[C@@]5(C)[C@]3(C)C[C@H]4O)O[C@@H]2COC(C)=O)[C@H](OC(C)=O)[C@@H](OC(C)=O)[C@H]1OC(C)=O | Non-toxic | Non-toxic | Non-toxic | 0.3 µM | – | inhibition at 5 µM (Hepatitis C virus [1]): 88.6%; inhibition at 1 µM (Hepatitis C virus [2]): 80.4%; Ratio IC50 (Hepatitis C virus [3]): 5; inhibition at 5 µM [5]: 14.9%; inhibition at 1 µM [6]: 11.2% |
| CC1(C)CC[C@]2(C(=O)O)[C@H](O)C[C@]3(C)C(=CC[C@@H]4[C@@]5(C)CC[C@H](O)C(C)(C)[C@@H]5CC[C@]43C)[C@@H]2C1 [ECHINOCYSTIC ACID] | Non-toxic | Non-toxic | Non-toxic | – | – | Kd (CD81 antigen): 0.021 µM; HC50 at 1 h ([7]; rabbit red blood cells, read-out: CC50): 15 µM |
| CC1(C)CC[C@]2(C(=O)O)CC[C@]3(C)C(=CC[C@@H]4[C@@]5(C)CC[C@H](O)C(C)(C)[C@@H]5CC[C@]43C)[C@@H]2C1 [OLEANOLIC_ACID] | – | – | – | 10 µM | 65% | Activity ([7]; erythrocyte, 1 h): Toxic |
| CC1(C)CC[C@]2(C(=O)O)[C@H](O)C[C@]3(C)C(=CC[C@@H]4[C@@]5(C)CC[C@H](O)C(C)(C)[C@@H]5[C@H](O)C[C@]43C)[C@@H]2C1 | – | – | – | – | 5% | – |
| CC1(C)[C@@H](O)CC[C@]2(C)[C@H]3CC=C4[C@@H]5C[C@](C)(CO)CC[C@]5(C(=O)O)[C@H](O)C[C@@]4(C)[C@]3(C)CC[C@@H]12 | – | – | – | – | 90% | – |
| CC1(C)CC[C@]2(C(=O)O)CC[C@]3(C)C(=CC[C@@H]4[C@@]5(C)CC[C@H](O)[C@@](C)(C=O)[C@@H]5CC[C@]43C)[C@@H]2C1 | – | – | – | – | 0% | – |
| CC1(C)CC[C@]2(C(=O)O)CC[C@]3(C)C(=CC[C@@H]4[C@@]5(C)CC[C@H](O)[C@@](C)(CO)[C@@H]5CC[C@]43C)[C@@H]2C1 [HEDERAGENIN] | – | – | – | – | 10% | – |
